The text below walks through data of ChEMBL document CHEMBL1126036, “Quinolone antibacterial agents. Synthesis and structure-activity relationships of a series of amino acid prodrugs of racemic and chiral 7-(3-amino-1-pyrrolidinyl)quinolones. Highly soluble quinolone prodrugs with in vivo pseudomonas activity” (J Med Chem, 1992).

Converted amounts (≈) assume the structure as drawn.

A short description of data set [1]: Solubility (in 0.1 N HCl). The class given is physicochemical. The settings on record: read-out: S. A digest of the protocol:
(§1)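 Solubility was measured either from HPLC peak areas at equilibrium or by a conventional weight-per-volume method. All solutions were held for 24 h before measurement.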

Data set [2] in a line: Solubility (at pH 4). The settings on record: buffer, read-out: S. It is filed as physicochemical. Summed up:
as §1

A short description of data set [3]: Solubility (at pH 7.4). The class given is physicochemical. The settings on record: buffer, read-out: S. A digest of the protocol: as §1
The subject of data set [4] is Escherichia coli. Put plainly: In vitro antibacterial activity against gram negative Escherichia coli Vogel. The class given is functional.
A further data set concerns Enterococcus faecalis. Put plainly: In vitro antibacterial activity against gram positive Enterococcus faecalis MGH-2. The class given is functional.
The target in data set [5] is DNA gyrase (Escherichia coli) (UniProt P0AES6+P0AES4). Put plainly: In vitro concentration inhibiting DNA gyrase induced cleavage in Escherichia coli H560. It is filed as functional. Summed up:
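DNA gyrase test run as described in earlier work. The value is the drug concentration (µg/mL) needed to cause DNA cleavage.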

Another data set concerns Enterobacter cloacae. Put plainly: In vitro antibacterial activity against gram negative Enterobacter cloacae MA 2646. It is filed as functional.
Data set [6] relates to Klebsiella pneumoniae. Put plainly: In vitro antibacterial activity against gram negative Klebsiella pneumoniae MGH-2. The class given is functional.
For data set [7], the system named is Escherichia coli. Put plainly: In vivo potency against acute systemic infection in mouse caused by Escherichia coli Vogel on oral administration by gavage. The class given is functional. The settings on record: read-out: PD50. A digest of the protocol: (§2)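 Acute systemic mouse infection. A single oral dose was given by gavage at the time of challenge. Potency is reported as the median protective dose (PD50, mg/kg), determined by earlier published methods.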

Data set [8] concerns Streptococcus pneumoniae. Put plainly: In vivo potency against acute systemic infection in mouse caused by Streptococcus pneumoniae SV-1 on oral administration by gavage. It is filed as functional. The settings on record: read-out: PD50. Summed up:
as §2

The test system of data set [9] is Streptococcus pneumoniae. Put plainly: In vivo potency against acute systemic infection in mouse caused by Streptococcus pneumoniae SV-1 on subcutaneous injection. It is filed as functional. The settings on record: sc, read-out: PD50. A digest of the protocol:
(§3)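 Acute systemic mouse infection. A single subcutaneous dose was injected at the time of challenge. Potency is reported as the median protective dose (PD50, mg/kg), determined by earlier published methods.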

Data set [10] has as its system Escherichia coli. Put plainly: In vivo potency against acute systemic infection in mouse caused by Escherichia coli vogel on subcutaneous injection. It is filed as functional. The settings on record: sc, read-out: PD50. Summed up:
as §3

Data set [11] relates to Mus musculus. Put plainly: In vivo potency against acute systemic infection in mouse caused by Streptococcus pyogenes C-203 on oral administration by gavage. It is filed as functional. The settings on record: read-out: PD50. Summed up: as §2
For data set [12], the system named is Mus musculus. Put plainly: In vivo potency against acute systemic infection in mouse caused by Streptococcus pyogenes C-203 on subcutaneous injection. The settings on record: sc, read-out: PD50. The class given is functional. Summed up:
as §3

For the next data set, the system named is Pseudomonas aeruginosa. Put plainly: In vitro antibacterial activity against gram negative Pseudomonas aeruginosa UI-18. The class given is functional.
Another data set concerns Providencia rettgeri. Put plainly: In vitro antibacterial activity against gram negative Providencia rettgeri M-1771. The class given is functional.
Data set [13] deals with Staphylococcus aureus. Put plainly: In vitro antibacterial activity against gram positive Staphylococcus aureus H-228. The class given is functional.
A further data set deals with Streptococcus pyogenes. Put plainly: In vitro antibacterial activity against gram positive Streptococcus pyogenes C-203. It is filed as functional.
Data set [14] relates to Staphylococcus aureus. Put plainly: In vitro antibacterial activity against gram positive Staphylococcus aureus UC76. The class given is functional.
The test system of data set [15] is Streptococcus pneumoniae. Put plainly: In vitro antibacterial activity against gram positive Streptococcus pneumoniae SV-1. It is filed as functional.
A short description of data set [16]: Aqueous solubility. The class given is physicochemical. The settings on record: read-out: S. Summed up:
as §1

The subject of data set [17] is Mus musculus. Put plainly: In vivo potency against acute systemic infection in mouse caused by Pseudomonas aeruginosa UI-18 on oral administration by gavage. It is filed as functional. The settings on record: read-out: PD50. Summed up: as §2
Data set [18] relates to Mus musculus. Put plainly: In vivo potency against acute systemic infection in mouse caused by Pseudomonas aeruginosa. UI-18. on subcutaneous injection. The class given is functional. The settings on record: sc, read-out: PD50. A digest of the protocol: as §3
The test system of data set [19] is Klebsiella pneumoniae. Put plainly: In vitro antibacterial activity against gram negative Klebsiella pneumoniae. MGH-2. The class given is functional.

Broadly, the MIC is the lowest concentration found to suppress growth. A lower MIC goes with a more susceptible organism. For `Cl.Nc1c(F)c(N2CC[C@H](N)C2)c(F)c2c1c(=O)c(C(=O)O)cn2C1CC1.O`, the solubility in data set [1] was found to be 250 µg/mL; in [2], 2300 µg/mL; in data set [3], 50 µg/mL; in [16] (water (aqueous)), 2500 µg/mL. Further, the MIC against Escherichia coli [4] turned out to be 0.003 µg/mL; in the data set on Enterococcus faecalis it was 0.025 µg/mL; against Enterobacter cloacae, 0.003 µg/mL; with Klebsiella pneumoniae [6], 0.013 µg/mL; with Pseudomonas aeruginosa it was 0.025 µg/mL; against Providencia rettgeri it was 0.025 µg/mL. In addition, the minimal inhibitory concentration (MIC) against Staphylococcus aureus [13] came to 0.006 µg/mL; against Streptococcus pyogenes it was 0.013 µg/mL; against Staphylococcus aureus [14] it was 0.003 µg/mL; with Streptococcus pneumoniae [15], 0.006 µg/mL. The compound also gave a Cleavage in [5] of 0.1 µg/mL. Besides, the ED50 was 1.2 mg/kg in the data set with Escherichia coli [7]; 10 mg/kg with Streptococcus pneumoniae [8]; 6 mg/kg in the data set with Streptococcus pneumoniae [9]; 0.4 mg/kg in the data set on Escherichia coli [10]; 18 mg/kg with Mus musculus [11]; 5.5 mg/kg in the data set with Mus musculus [12].

As to `Cl.NC1CCN(c2c(F)cc3c(=O)c(C(=O)O)cn(C4CC4)c3c2F)C1` (stereo unspecified), the solubility in data set [1] came to 3000 µg/mL; in data set [2], 2400 µg/mL; in data set [3] it was 80 µg/mL; in [16] (water (aqueous)), 15000 µg/mL. Also, the MIC in the data set with Escherichia coli [4] was found to be 0.013 µg/mL; against Enterococcus faecalis, 0.05 µg/mL; against Enterobacter cloacae, 0.025 µg/mL; against Klebsiella pneumoniae [6], 0.025 µg/mL; against Pseudomonas aeruginosa, 0.05 µg/mL; in the data set with Providencia rettgeri, 0.05 µg/mL. Moreover, the MIC against Staphylococcus aureus [13] was 0.025 µg/mL; with Streptococcus pyogenes, 0.05 µg/mL; with Staphylococcus aureus [14], 0.006 µg/mL; with Streptococcus pneumoniae [15] it was 0.05 µg/mL. This compound gave a Cleavage in [5] of 0.1 µg/mL. Further, the ED50 stood at 1 mg/kg with Escherichia coli [7]; 15 mg/kg in the data set on Streptococcus pneumoniae [8]; 6 mg/kg in the data set on Streptococcus pneumoniae [9]; 0.2 mg/kg in the data set on Escherichia coli [10]; 7 mg/kg in the data set with Mus musculus [17]; 3 mg/kg with Mus musculus [18]. Also, the ED50 turned out to be 7 mg/kg in the data set with Mus musculus [11] and 2 mg/kg in the data set on Mus musculus [12].

Consider `NC(=O)CC[C@H](N)C(=O)NC1CCN(c2nc3c(cc2F)c(=O)c(C(=O)O)cn3C2CC2)C1` (stereo partly specified), for which the solubility in data set [1] came out at 1400 µg/mL (≈ 3040 µM); in data set [2] it was 3100 µg/mL (≈ 6730 µM); in [16] (pH 7.4 phosphate buffer), 50 µg/mL (≈ 109 µM); in data set [16] (water (aqueous)) it was 6100 µg/mL (≈ 13200 µM). Moreover, the MIC was 6.3 µg/mL (≈ 13.7 µM) with Escherichia coli [4]; 6.3 µg/mL (≈ 13.7 µM) in the data set with Enterococcus faecalis; 6.3 µg/mL (≈ 13.7 µM) against Enterobacter cloacae; 12.5 µg/mL (≈ 27.1 µM) against Klebsiella pneumoniae [19]; above 25 µg/mL in the data set with Pseudomonas aeruginosa; 25 µg/mL (≈ 54.3 µM) against Providencia rettgeri. Also, the MIC against Staphylococcus aureus [13] amounted to 3.1 µg/mL (≈ 6.73 µM); in the data set on Streptococcus pyogenes, 12.5 µg/mL (≈ 27.1 µM); against Staphylococcus aureus [14], 0.8 µg/mL (≈ 1.74 µM); in the data set with Streptococcus pneumoniae [15], 12.5 µg/mL (≈ 27.1 µM). In [5], this compound yielded a Cleavage of 5 µg/mL. Moreover, the ED50 is 4.8 mg/kg with Escherichia coli [7] and 0.4 mg/kg in the data set with Escherichia coli [10].

On to `Cl.NCC(=O)NC1CCN(c2c(F)c(N)c3c(=O)c(C(=O)O)cn(C4CC4)c3c2F)C1.O` (stereo unspecified), for which the solubility in [1] amounted to 3500 µg/mL; in data set [2] it was 69000 µg/mL; in data set [3], 70 µg/mL; in data set [16] (water (aqueous)) it was 17000 µg/mL. For the same compound, the minimal inhibitory concentration (MIC) against Escherichia coli [4] was found to be 0.2 µg/mL; in the data set on Enterococcus faecalis, 0.4 µg/mL; with Enterobacter cloacae, 0.2 µg/mL; with Klebsiella pneumoniae [6] it was 0.4 µg/mL; in the data set on Pseudomonas aeruginosa, 1.6 µg/mL; with Providencia rettgeri it was 0.4 µg/mL. In addition, the MIC in the data set on Staphylococcus aureus [13] is 0.4 µg/mL; in the data set with Streptococcus pyogenes, 0.2 µg/mL; with Staphylococcus aureus [14] it was 0.1 µg/mL; with Streptococcus pneumoniae [15], 0.4 µg/mL. The compound also registered a Cleavage in data set [5] of 5 µg/mL. For the same compound, the ED50 was determined as 1 mg/kg in the data set with Escherichia coli [7]; 29 mg/kg in the data set with Streptococcus pneumoniae [8]; 16 mg/kg in the data set with Streptococcus pneumoniae [9]; 0.4 mg/kg in the data set on Escherichia coli [10]; 36 mg/kg with Mus musculus [11]; 8.1 mg/kg in the data set on Mus musculus [12].

In the case of `Cl.NC1CCN(c2cc3c(cc2F)c(=O)c(C(=O)O)cn3C2CC2)C1.O` (stereo unspecified), the minimum inhibitory concentration (MIC) with Escherichia coli [4] is 0.025 µg/mL; against Enterococcus faecalis it was 0.1 µg/mL; in the data set with Enterobacter cloacae it was 0.025 µg/mL; in the data set with Klebsiella pneumoniae [6] it was 0.05 µg/mL; with Pseudomonas aeruginosa it was 0.1 µg/mL; against Providencia rettgeri, 0.1 µg/mL. The MIC against Staphylococcus aureus [13] is 0.2 µg/mL; against Streptococcus pyogenes, 0.1 µg/mL; in the data set on Staphylococcus aureus [14] it was 0.025 µg/mL; with Streptococcus pneumoniae [15], 0.1 µg/mL. Besides, the Cleavage in data set [5] was 0.1 µg/mL. In addition, the ED50 turned out to be 3 mg/kg in the data set with Escherichia coli [7]; 43 mg/kg in the data set with Streptococcus pneumoniae [8]; 4 mg/kg in the data set with Streptococcus pneumoniae [9]; 0.5 mg/kg in the data set on Escherichia coli [10]; 49 mg/kg in the data set on Mus musculus [17]; 5 mg/kg in the data set on Mus musculus [18]. Also, the ED50 with Mus musculus [11] was 97 mg/kg; with Mus musculus [12], 11 mg/kg.
